# “Also recorded” adds a separate entry of the source.
# How the values were obtained:
# Tritrichomonas foetus = assay: In vitro protozoal parasite susceptibility assay; assay type: cell-based; conditions: 24 h; for Average % inhibition at 50 μM (Tritrichomonas foetus): T. foetus strain D1, cells counted with hemacytometer; for inhibition at 50 µM: Tritrichomonas foetus, read-out: Average % inhibition at 50 μM (Tritrichomonas foetus)
# Method in brief: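 T. foetus strain D1 was screened in TYM Diamond's medium. Test compound was dissolved in DMSO and diluted into the medium. After 24 h exposure, parasites were counted with a hemacytometer.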
# [1] = tested on: human prostate (PC-3) cancer cell line; assay: In vitro cytotoxic studies; assay type: cell-based; conditions: PC-3 cells; for Cytotoxicity % inhibition: 72 h, MTT; for Cytotoxicity against PC-3 cell line (in words): tested at 0.2, 2.0 and 20 μM
# Method in brief: (§1)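 PC-3 cells grown in DMEM with 10% FBS and plated in 96-well format. They were exposed to test compound over 20 μM–0.001 μM for 72 h. MTT was then added (stock 5 mg/ml in PBS) for 4 h. Plates were spun, supernatant removed and formazan dissolved in DMSO with 30 min shaking. A550 was read and percentage inhibition calculated.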
# [2] = In vitro cytotoxic studies; assay type: cell-based, human; conditions: human, PC-3 prostate cancer cells
# Method in brief: as §1
Compound,Average % inhibition at 50 μM (Tritrichomonas foetus) (Tritrichomonas foetus),Cytotoxicity % inhibition ([1]; 0.2 μM),Cytotoxicity % inhibition ([1]; 2 μM),Cytotoxicity % inhibition ([1]; 20 μM),inhibition at 50 µM (Tritrichomonas foetus),"cytotoxicity at 72 h, 0.2 µM [2]","cytotoxicity at 72 h, 2 µM [2]","cytotoxicity at 72 h, 20 µM [2]",Cytotoxicity against PC-3 cell line (in words) [1]
"5-Methyl-1-(4-pyrrolidin-1-yl-but-2-ynyl)-1H-indole-2,3-dione [Compound 3m]",31.8%,6.8%,10.5%,2.4%,,,,,
"O=C1C(=O)N(CC#CCN2CCCCC2)c2ccccc21 [Compound 3a, 1-(4-Piperadin-1-yl-but-2-ynyl)-1H-indole-2,3-dione]",18.2%,6.0%,4.0%,7.0%,,,,,
"O=C1C(=O)N(CC#CCN2CCCC2)c2ccccc21 [Compound 3b, 1-(4-Pyrrolidin-1-yl-but-2-ynyl)-1H-indole-2,3-dione]",,,,,10.6%,7%,7%,3%,
"O=C1C(=O)N(CC#CCN2CCOCC2)c2ccccc21 [Compound 3c, 1-(4-Morpholin-4-yl-but-2-ynyl)-1H-indole-2,3-dione]",,,,,9.1%,13.4%,11.6%,8.7%,
"CCN(CC)CC#CCN1C(=O)C(=O)c2ccccc21 [Compound 3d, 1-(4-Diethylamino-but-2-ynyl)-1H-indole-2,3-dione]",,,,,22.7%,8%,4.6%,8%,
"O=C1C(=O)N(CC#CCN2CCCCC2)c2ccc(Cl)cc21 [Compound 3e, 5-Chloro-1-(4-piperidin-1-yl-but-2-ynyl)-1H-indole-2,3-dione]",,,,,3%,11.1%,10.7%,18.7%,
"O=C1C(=O)N(CC#CCN2CCCC2)c2ccc(Cl)cc21 [Compound 3f, 5-Chloro-1-(4-pyrrolidin-1-yl-but-2-ynyl)-1H-indole-2,3-dione]",,,,,15.2%,4.6%,4.3%,9.6%,
"O=C1C(=O)N(CC#CCN2CCOCC2)c2ccc(Cl)cc21 [Compound 3g, 5-Chloro-1-(4-morpholin-4-yl-but-2-ynyl)-1H-indole-2,3-dione]",,,,,22.7%,0.8%,4.3%,3.4%,
"CCN(CC)CC#CCN1C(=O)C(=O)c2cc(Cl)ccc21 [Compound 3h, 5-Chloro-1-(4-diethylamino-but-2-ynyl)-1H-indole-2,3-dione]",,,,,42.4%,4.8%,5.6%,6.4%,
"O=C1C(=O)N(CC#CCN2CCCCC2)c2ccc(F)cc21 [Compound 3i, 5-Fluoro-1-(4-piperidin-1-yl-but-2-ynyl)-1H-indole-2,3-dione]",,,,,40.9%,-4.7%,-6%,5.1%,
"O=C1C(=O)N(CC#CCN2CCCC2)c2ccc(F)cc21 [Compound 3j, 5-Fluoro-1-(4-pyrrolidin-1-yl-but-2-ynyl)-1H-indole-2,3-dione]",,,,,33.3%,5%,4.3%,-2.7%,
"O=C1C(=O)N(CC#CCN2CCOCC2)c2ccc(F)cc21 [Compound 3k, 5-Fluoro-1-(4-morpholin-4-yl-but-2-ynyl)-1H-indole-2,3-dione]",,,,,56.1%,3.8%,0.7%,3.2%,
"CCN(CC)CC#CCN1C(=O)C(=O)c2cc(F)ccc21 [Compound 3l, 1-(4-Diethylamino-but-2-ynyl)-5-fluoro-1H-indole-2,3-dione]",,,,,18.2%,11.6%,14.5%,7.9%,
"Cc1ccc2c(c1)C(=O)C(=O)N2CC#CCN1CCCC1 [Compound 3n, 5-Methyl-1-(4-pyrrolidin-1-yl-but-2-ynyl)-1H-indole-2,3-dione]",,,,,65.2%,1.9%,4.7%,6.1%,
"Cc1ccc2c(c1)C(=O)C(=O)N2CC#CCN1CCOCC1 [Compound 3o, 5-Methyl-1-(4-morpholin-4yl-but-2-ynyl)-1H-indole-2,3-dione]",,,,,57.6%,8%,7.8%,3.5%,
"CCN(CC)CC#CCN1C(=O)C(=O)c2cc(C)ccc21 [Compound 3p, 1-(4-Diethylamino-but-2-ynyl)-5-methyl-1H-indole-2,3-dione]",,,,,51.5%,11.5%,10.2%,11.2%,
"O=C1C(=O)N(CC#CCN2CCN(CC#CCN3C(=O)C(=O)c4ccccc43)CC2)c2ccccc21 [Compound 5a, Bis-{1-(yl-but-2-ynyl)-1H-indole-2,3-dione} piperazine]",3.0%,6.5%,10.3%,45.8%,,,,,cytotoxic
"O=C1C(=O)N(CC#CCN2CCN(CC#CCN3C(=O)C(=O)c4cc(Cl)ccc43)CC2)c2ccc(Cl)cc21 [Compound 5b, Bis-{5-chloro-1-(yl-but-2-ynyl)-1H-indole-2,3-dione} piperazine]",7.6%,24.4%,28.9%,24.8%,,,,,
"O=C1C(=O)N(CC#CCN2CCN(CC#CCN3C(=O)C(=O)c4cc(F)ccc43)CC2)c2ccc(F)cc21 [Compound 5c, Bis-{5-fluoro-1-(yl-but-2-ynyl)-1H-indole-2,3-dione} piperazine]",9.1%,−0.6%,−3.6%,7.4%,,,,,
"Cc1ccc2c(c1)C(=O)C(=O)N2CC#CCN1CCN(CC#CCN2C(=O)C(=O)c3cc(C)ccc32)CC1 [Compound 5d, Bis-{5-methyl-1-(yl-but-2-ynyl)-1H-indole-2,3-dione} piperazine]",71.2%,−1.0%,6.7%,7.1%,,,,,
"O=C1C(=O)N(CC#CCN2CCN(c3ccnc4cc(Cl)ccc34)CC2)c2ccccc21 [Compound 7a, 1-{4-[4-(7-Chloro-quinolin-4-yl)-piperazin-1-yl]-but-2-ynyl}-1H-indole-2,3-dione]",,,,,98.5%,9%,10.1%,-3.2%,no cytotoxicity; also recorded: minimal toxicity
"O=C1C(=O)N(CC#CCN2CCN(c3ccnc4cc(Cl)ccc34)CC2)c2ccc(F)cc21 [Compound 7b, 1-{4-[4-(7-Chloro-quinolin-4-yl)-piperazin-1-yl]-but-2-ynyl}-5-fluoro-1H-indole-2,3-dione]",,,,,100%,2.1%,5%,3%,no cytotoxicity
"O=C1C(=O)N(CC#CCN2CCN(c3ccnc4cc(Cl)ccc34)CC2)c2ccc(Cl)cc21 [Compound 7c, 5-Chloro-1-{4-[4-(7-chloro-quinolin-4-yl)-piperazin-1-yl]-but-2-ynyl}-1H-indole-2,3-dione]",,,,,100%,6.1%,1.2%,1.4%,no cytotoxicity; also recorded: minimal toxicity
"Cc1ccc2c(c1)C(=O)C(=O)N2CC#CCN1CCN(c2ccnc3cc(Cl)ccc23)CC1 [Compound 7d, 1-{4-[4-(7-Chloro-quinolin-4-yl)-piperazin-1-yl]-but-2-ynyl}-5-methyl-1H-indole-2,3-dione]",,,,,59.1%,1.3%,8.1%,8.2%,no cytotoxicity; also recorded: minimal toxicity
"O=C1C(=O)N(CC#CCN2CCN(c3ccnc4cc(Cl)ccc34)CC2)c2ccc([N+](=O)[O-])cc21 [Compound 7e, 1-{4-[4-(7-Chloro-quinolin-4-yl)-piperazin-1-yl]-but-2-ynyl}-5-nitro-1H-indole-2,3-dione]",,,,,60.6%,0.5%,3.2%,4.8%,
"CS(=O)(=O)N1CCN(Cc2cc3nc(-c4cccc5[nH]ncc45)nc(N4CCOCC4)c3s2)CC1 [GDC-0941, reference compound]",,,,,,30.2%,56.8%,72.2%,
